ChEMBL document CHEMBL3872285, “Discovery of a Potent, Selective, and Orally Available PI3Kδ Inhibitor for the Treatment of Inflammatory Diseases” (ACS Med Chem Lett, 2017)

How the values were obtained:
[1] = Apparent volume of distribution in Beagle dog at 1 mg/kg, iv through bolus administration; type: ADME, organism-based, Canis lupus familiaris; settings: in vivo, read-out: Vz
Rattus norvegicus [2] = assay: In vivo inhibition of PI3Kdelta in Wistar rat assessed as reduction in ConA-induced increase in plasma IL2 production administered through oral gavage 1 hr prior to ConA measured 90 mins post ConA challenge by ELISA; type: functional; settings: read-out: ID50 (the source's name)
[3] = Drug metabolism in human liver microsomes assessed as disappearance of parent compound at 5 uM after 30 mins in presence of NADPH by UPLC-MS/MS analysis
Rattus norvegicus [4] = assay: Anti-inflammatory activity in Brown Norway rat assessed as reduction in OVA-induced eosinophil infilteration to bronchoalveolar lavage administered orally bid 1 hr prior to OVA challenge on day 14 and 6 hrs post OVA challenge on day 21 measured 24 hrs post last OVA challenge by microscopic method; type: functional
[5] = Drug metabolism in rat liver microsomes assessed as disappearance of parent compound at 5 uM after 30 mins in presence of NADPH by UPLC-MS/MS analysis
Cytochrome P450 3A4 = Cytochrome P450 3A4 (Homo sapiens, UniProt P08684); assay: Inhibition of CYP3A4 in human liver microsomes assessed as reduction in testosterone 6beta-hydroxylation at 1 to 25 uM by UPLC-MS/MS analysis; type: ADME
Cytochrome P450 2C9 = Cytochrome P450 2C9 (Homo sapiens, UniProt P11712); assay: Inhibition of CYP2C9 in human liver microsomes assessed as reduction in diclofenac 4-hydroxylation at 1 to 25 uM by UPLC-MS/MS analysis; type: ADME
[6] = Oral bioavailability in Beagle dog at 1 mg/kg administered via gavage; type: ADME, organism-based, Canis lupus familiaris; settings: in vivo
[7] = Protein binding in rat plasma at 1 uM by LC-MS/MS analysis; type: ADME, cell-free; settings: read-out: PPB
[8] = Protein binding in mouse plasma at 1uM by LC-MS/MS analysis; type: ADME, cell-free; settings: read-out: PPB
[9] = Apparent permeability of compound at 20 uM after 5 hrs by PAMPA; type: ADME
[10] = Clearance in Wistar rat at 1 mg/kg, iv; settings: in vivo
Cytochrome P450 2C19 = Cytochrome P450 2C19 (Homo sapiens, UniProt P33261); assay: Inhibition of CYP2C19 in human liver microsomes assessed as reduction in S-mephenytoin-4-hydroxylation at 1 to 25 uM by UPLC-MS/MS analysis; type: ADME
Cytochrome P450 1A2 = target: T1, Cytochrome P450 1A2 (Homo sapiens, UniProt P05177); assay: Inhibition of CYP1A2 in human liver microsomes assessed as reduction in Ethoxyresorufin O-deethylation at 1 to 25 uM by UPLC-MS/MS analysis; type: ADME
T1 sequence (P05177 whole entry): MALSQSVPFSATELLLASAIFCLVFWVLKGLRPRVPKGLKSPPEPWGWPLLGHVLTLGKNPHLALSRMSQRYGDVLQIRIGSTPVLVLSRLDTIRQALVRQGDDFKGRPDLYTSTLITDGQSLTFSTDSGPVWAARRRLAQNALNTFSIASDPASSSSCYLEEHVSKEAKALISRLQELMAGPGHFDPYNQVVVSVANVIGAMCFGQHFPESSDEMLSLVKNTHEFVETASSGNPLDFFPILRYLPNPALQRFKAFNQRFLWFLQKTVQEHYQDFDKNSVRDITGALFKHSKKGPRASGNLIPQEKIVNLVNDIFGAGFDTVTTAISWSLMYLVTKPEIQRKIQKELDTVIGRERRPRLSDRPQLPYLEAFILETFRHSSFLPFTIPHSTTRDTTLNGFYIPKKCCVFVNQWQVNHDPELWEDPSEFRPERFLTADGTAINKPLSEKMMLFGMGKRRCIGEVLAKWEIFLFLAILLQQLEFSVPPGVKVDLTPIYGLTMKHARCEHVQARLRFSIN

[11] = Protein binding in dog plasma at 1 uM by LC-MS/MS analysis; type: ADME, cell-free, Canis lupus familiaris; settings: read-out: PPB
[12] = Stability in human plasma at 5 uM up to 24 hrs by UPLC-MS/MS analysis; type: ADME, cell-free; settings: read-out: Stability
Method in brief: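 Compound incubated at 2 µg/ml in plasma (sodium heparin anticoagulant) at 37 °C for 24 h; percent remaining reported.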

[13] = AUC in Wistar rat at 1 mg/kg, iv; type: ADME, organism-based; settings: in vivo
Method in brief: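 Wistar rats received a single 1 mg/kg intravenous dose. Plasma samples were collected and AUC was calculated from them, along with half-life, clearance and steady-state volume of distribution. Values are means of two animals (n=2).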

[14] = Half life in Beagle dog at 1 mg/kg, iv through bolus administration; type: ADME, organism-based, Canis lupus familiaris; settings: in vivo
[15] = Clearance in Beagle dog at 1 mg/kg, iv through bolus administration; settings: in vivo
[16] = target: PI3-kinase p110-alpha/p85-alpha (Homo sapiens, UniProt P42336); assay: Inhibition of full length recombinant human N-terminal His6-tagged PI3K p110alpha/human p85alpha expressed in baculovirus infected Sf21 insect cells using PIP2 as substrate preincubated for 30 mins followed by substrate addition by HTRF assay
Method in brief: (§1)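 Recombinant human class I PI3K isoform, HTRF readout. ATP held at the Km of the enzyme. Compound preincubated with enzyme for 30 min. PIP3 product detected by its displacement of biotin-PIP3 from an energy-transfer complex.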

[17] = Apparent volume of distribution in Wistar rat at 1 mg/kg, iv; type: ADME, organism-based; settings: in vivo, read-out: Vz
[18] = target: PI3-kinase p110-delta/p85-alpha (Homo sapiens, UniProt O00329); assay: Inhibition of full length recombinant human N-terminal His6-tagged PI3K p110delta/human p85alpha expressed in baculovirus infected sf21 cells using PIP2 as substrate preincubated for 30 mins followed by substrate addition by HTRF assay
[19] = Half life in Wistar rat at 1 mg/kg, iv; type: ADME, organism-based; settings: in vivo
[20] = AUC in Beagle dog at 1 mg/kg, iv through bolus administration; type: ADME, organism-based, Canis lupus familiaris; settings: in vivo
[21] = Oral bioavailability in Wistar rat at 1 mg/kg administered via gavage; type: ADME, organism-based; settings: in vivo
PI3K p110 beta/p85 alpha = PI3K p110 beta/p85 alpha (Homo sapiens, UniProt P42338); assay: Inhibition of full length recombinant human N-terminal […]-tagged PI3K p110beta/full length human p85alpha expressed in baculovirus infected Sf21 insect cells using PIP2 as substrate preincubated for 30 mins followed by substrate addition by HTRF assay; method in brief: as §1
Cytochrome P450 2D6 = Cytochrome P450 2D6 (Homo sapiens, UniProt P10635); assay: Inhibition of CYP2D6 in human liver microsomes assessed as reduction in dextromethorphan O-demethylation at 1 to 25 uM by UPLC-MS/MS analysis; type: ADME
[22] = Protein binding in human plasma at 1 uM by LC-MS/MS analysis; type: ADME, cell-free; settings: read-out: PPB
Method in brief: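 Binding measured by equilibrium dialysis at 37 °C, compound at 1 µM in human plasma; percent bound reported as mean.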

Sequence of Cytochrome P450 2C9 (P11712 whole entry): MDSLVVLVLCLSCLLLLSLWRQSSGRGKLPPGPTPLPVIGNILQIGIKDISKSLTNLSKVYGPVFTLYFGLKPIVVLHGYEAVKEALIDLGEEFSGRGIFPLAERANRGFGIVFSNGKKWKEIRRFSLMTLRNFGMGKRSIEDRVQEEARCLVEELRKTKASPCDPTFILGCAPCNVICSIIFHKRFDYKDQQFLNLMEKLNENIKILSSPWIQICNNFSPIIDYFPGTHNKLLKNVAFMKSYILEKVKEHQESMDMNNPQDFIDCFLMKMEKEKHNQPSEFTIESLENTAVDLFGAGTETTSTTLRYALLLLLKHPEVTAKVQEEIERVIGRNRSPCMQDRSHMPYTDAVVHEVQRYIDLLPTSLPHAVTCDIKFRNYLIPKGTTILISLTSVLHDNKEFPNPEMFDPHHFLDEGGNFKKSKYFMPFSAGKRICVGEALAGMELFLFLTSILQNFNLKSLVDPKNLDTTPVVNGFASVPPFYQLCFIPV
Sequence of Cytochrome P450 2C19 (P33261 whole entry): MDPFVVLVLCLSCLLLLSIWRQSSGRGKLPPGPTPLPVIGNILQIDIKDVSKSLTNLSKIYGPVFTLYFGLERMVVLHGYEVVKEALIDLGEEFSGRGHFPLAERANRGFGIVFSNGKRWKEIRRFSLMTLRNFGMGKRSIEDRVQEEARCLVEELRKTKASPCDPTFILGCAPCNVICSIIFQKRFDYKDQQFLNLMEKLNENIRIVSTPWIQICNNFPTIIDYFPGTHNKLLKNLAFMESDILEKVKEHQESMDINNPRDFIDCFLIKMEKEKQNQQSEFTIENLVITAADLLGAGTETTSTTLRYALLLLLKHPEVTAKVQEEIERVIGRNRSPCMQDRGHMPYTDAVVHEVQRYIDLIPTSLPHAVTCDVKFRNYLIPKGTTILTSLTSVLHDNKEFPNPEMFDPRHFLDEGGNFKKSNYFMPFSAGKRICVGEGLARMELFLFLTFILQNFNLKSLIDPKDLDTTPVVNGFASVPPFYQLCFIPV
Sequence of PI3-kinase p110-delta/p85-alpha (P27986 whole entry): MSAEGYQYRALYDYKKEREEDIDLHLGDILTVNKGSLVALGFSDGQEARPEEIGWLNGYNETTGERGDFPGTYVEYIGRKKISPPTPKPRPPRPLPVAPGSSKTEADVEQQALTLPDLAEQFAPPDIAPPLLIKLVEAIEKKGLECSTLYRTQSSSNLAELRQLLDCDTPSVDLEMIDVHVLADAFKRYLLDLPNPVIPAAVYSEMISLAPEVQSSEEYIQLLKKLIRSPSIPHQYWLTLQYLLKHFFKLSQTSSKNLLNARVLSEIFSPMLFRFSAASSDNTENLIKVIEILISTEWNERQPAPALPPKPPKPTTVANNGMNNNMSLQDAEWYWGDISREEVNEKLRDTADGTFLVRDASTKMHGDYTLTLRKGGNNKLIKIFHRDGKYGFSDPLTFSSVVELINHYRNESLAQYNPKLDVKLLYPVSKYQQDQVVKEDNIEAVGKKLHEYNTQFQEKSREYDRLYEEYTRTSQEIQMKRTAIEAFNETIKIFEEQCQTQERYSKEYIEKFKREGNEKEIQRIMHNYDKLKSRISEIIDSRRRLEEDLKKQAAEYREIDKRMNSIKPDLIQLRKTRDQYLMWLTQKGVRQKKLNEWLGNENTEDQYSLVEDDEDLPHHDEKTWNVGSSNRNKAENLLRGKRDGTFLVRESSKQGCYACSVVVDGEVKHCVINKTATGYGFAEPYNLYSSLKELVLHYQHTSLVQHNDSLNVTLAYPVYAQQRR
Sequence of PI3-kinase p110-delta/p85-alpha (O00329 whole entry): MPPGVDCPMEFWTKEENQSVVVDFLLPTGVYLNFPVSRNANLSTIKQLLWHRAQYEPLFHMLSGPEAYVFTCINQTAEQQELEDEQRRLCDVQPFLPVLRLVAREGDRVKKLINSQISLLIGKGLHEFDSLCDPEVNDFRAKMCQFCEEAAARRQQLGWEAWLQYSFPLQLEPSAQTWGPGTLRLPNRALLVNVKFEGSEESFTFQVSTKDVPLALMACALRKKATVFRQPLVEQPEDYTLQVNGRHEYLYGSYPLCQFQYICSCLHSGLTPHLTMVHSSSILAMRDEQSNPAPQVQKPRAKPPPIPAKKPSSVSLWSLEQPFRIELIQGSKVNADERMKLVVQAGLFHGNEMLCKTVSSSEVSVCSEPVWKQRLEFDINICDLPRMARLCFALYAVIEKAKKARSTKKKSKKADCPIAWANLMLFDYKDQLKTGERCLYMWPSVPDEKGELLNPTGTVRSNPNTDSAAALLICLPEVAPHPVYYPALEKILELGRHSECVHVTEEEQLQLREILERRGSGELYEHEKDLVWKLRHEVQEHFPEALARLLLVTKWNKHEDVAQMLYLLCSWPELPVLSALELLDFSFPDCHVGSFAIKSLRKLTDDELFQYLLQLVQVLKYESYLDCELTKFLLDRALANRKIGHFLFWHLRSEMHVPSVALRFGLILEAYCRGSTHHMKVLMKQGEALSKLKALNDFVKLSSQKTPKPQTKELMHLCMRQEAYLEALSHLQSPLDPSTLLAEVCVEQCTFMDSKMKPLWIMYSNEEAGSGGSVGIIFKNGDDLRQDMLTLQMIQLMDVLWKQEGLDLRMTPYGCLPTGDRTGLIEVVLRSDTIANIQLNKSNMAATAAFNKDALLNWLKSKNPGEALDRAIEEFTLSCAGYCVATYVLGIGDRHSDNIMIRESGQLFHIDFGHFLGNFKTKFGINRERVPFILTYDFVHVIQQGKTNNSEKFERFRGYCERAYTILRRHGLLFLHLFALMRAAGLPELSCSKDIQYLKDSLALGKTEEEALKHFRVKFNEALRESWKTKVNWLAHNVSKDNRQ
Sequence of PI3K p110 beta/p85 alpha (P27986 whole entry): as the sequence (P27986 whole entry) above
Sequence of PI3K p110 beta/p85 alpha (P42338 whole entry): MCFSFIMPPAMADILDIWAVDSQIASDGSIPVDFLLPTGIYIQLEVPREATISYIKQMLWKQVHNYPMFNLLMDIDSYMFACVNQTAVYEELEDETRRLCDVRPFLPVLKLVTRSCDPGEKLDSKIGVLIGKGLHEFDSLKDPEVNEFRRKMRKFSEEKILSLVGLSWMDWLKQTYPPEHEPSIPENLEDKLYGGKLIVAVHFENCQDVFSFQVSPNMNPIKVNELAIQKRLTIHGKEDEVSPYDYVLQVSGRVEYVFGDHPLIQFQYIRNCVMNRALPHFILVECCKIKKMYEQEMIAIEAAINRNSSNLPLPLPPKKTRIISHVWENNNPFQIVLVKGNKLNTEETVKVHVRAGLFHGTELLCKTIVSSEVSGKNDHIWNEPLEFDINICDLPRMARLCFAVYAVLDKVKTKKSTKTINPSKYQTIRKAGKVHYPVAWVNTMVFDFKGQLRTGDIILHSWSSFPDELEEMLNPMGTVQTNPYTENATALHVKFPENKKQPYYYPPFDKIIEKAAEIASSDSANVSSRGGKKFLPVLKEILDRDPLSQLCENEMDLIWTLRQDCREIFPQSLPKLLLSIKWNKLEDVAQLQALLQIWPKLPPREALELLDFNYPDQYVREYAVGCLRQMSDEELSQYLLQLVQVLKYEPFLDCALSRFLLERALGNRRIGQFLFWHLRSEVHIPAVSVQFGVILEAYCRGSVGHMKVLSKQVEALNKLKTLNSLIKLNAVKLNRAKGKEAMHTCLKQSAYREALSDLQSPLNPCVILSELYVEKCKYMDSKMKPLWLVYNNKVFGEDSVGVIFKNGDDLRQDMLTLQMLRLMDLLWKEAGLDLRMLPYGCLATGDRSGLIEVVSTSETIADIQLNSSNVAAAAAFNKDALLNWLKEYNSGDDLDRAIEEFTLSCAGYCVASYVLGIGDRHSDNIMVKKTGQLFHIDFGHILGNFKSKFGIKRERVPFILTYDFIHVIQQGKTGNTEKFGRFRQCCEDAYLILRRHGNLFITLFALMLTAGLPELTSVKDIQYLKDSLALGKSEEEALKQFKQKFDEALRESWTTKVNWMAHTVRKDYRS
Sequence of PI3-kinase p110-alpha/p85-alpha (P27986 whole entry, canonical isoform): as the sequence (P27986 whole entry) above
Sequence of PI3-kinase p110-alpha/p85-alpha (P42336 whole entry, canonical isoform): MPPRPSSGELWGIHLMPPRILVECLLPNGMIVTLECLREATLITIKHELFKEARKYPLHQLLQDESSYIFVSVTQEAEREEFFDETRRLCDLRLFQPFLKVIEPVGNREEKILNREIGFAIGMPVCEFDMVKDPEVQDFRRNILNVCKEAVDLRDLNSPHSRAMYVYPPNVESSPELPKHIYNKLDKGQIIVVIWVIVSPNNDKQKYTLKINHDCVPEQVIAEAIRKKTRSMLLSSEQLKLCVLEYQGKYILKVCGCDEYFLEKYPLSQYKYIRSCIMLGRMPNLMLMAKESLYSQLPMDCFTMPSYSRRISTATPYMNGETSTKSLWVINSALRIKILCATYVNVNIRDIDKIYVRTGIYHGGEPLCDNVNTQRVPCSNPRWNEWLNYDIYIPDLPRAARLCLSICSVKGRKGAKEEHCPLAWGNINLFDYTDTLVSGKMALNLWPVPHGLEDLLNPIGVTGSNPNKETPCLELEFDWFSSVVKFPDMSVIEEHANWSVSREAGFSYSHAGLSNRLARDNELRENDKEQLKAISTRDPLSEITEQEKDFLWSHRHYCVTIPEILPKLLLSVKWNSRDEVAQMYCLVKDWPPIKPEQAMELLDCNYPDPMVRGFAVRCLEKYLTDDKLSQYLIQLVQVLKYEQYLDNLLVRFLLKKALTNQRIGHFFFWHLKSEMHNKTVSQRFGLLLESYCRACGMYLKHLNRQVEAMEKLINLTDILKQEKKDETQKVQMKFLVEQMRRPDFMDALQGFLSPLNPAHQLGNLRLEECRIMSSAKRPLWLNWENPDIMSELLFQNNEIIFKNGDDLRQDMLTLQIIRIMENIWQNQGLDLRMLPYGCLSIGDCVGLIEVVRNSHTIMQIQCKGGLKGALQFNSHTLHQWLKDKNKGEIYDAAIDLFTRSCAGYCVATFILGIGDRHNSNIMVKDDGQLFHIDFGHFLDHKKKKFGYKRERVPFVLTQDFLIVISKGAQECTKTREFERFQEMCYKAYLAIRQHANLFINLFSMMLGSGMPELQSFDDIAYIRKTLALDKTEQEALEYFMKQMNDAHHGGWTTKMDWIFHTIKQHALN

## C[C@H](Nc1ncnc(N)c1C#N)c1nn2ccc(C#N)c2c(=O)n1-c1ccccc1
[1]
  Vd: 1.2 L/kg
Rattus norvegicus [2]
  ED50: 0.13 mg/kg
[3]
  metabolised at 0.5 h, 5 µM: 16%
Rattus norvegicus [4]
  Activity: Dose-dependent effect
Rattus norvegicus [4]; po, read-out: ID50 (the source's name)
  ED50: 0.16 mg/kg
[5]
  metabolised at 0.5 h, 5 µM: 20%
Cytochrome P450 3A4
  IC50: > 25 µM
Cytochrome P450 2C9
  IC50: > 25 µM
[6]
  bioavailability: 98%
[7]
  fraction unbound at 1 µM: 0.35 to 0.4
[8]
  fraction unbound at 1 µM: 0.35 to 0.4
[9]
  Papp at 5 h, 20 µM: 2.8 ×10⁻⁶ cm/s
[10]
  clearance: 9.6 mL/min/kg
Cytochrome P450 2C19
  IC50: > 25 µM
Cytochrome P450 1A2
  IC50: > 25 µM
[11]
  fraction unbound at 1 µM: 0.35 to 0.4
[12]
  remaining at 24 h, 5 µM: 100%
[13]
  AUC: 1730 ng·h/mL
[14]
  half-life: 612 min
[15]
  clearance: 1.4 mL/min/kg
[16]
  IC50: 8.2 µM
[17]
  Vd: 2.6 L/kg
[18]
  IC50: 2.6 nM
[19]
  half-life: 186 min
[20]
  AUC: 9440 ng·h/mL
[21]
  bioavailability: 101%
PI3K p110 beta/p85 alpha
  IC50: 94 nM
Cytochrome P450 2D6
  IC50: > 25 µM
[22]
  fraction unbound at 1 µM: 0.046 to 0.05
